Results published in publication PMC9418647 (European Journal of Drug Metabolism and Pharmacokinetics, 2022).

Legend:
[1] = cited from earlier work
[2] = finerenone 20 mg; cited from earlier work
OATP1B3 = molecular target: T1, OATP1B3 (Homo sapiens, UniProt Q9NPD5); assay: Uptake assay for OATP1B3 inhibition in HEK-OATP1B3 cells; type: in vitro ADME
T1 sequence (Q9NPD5 1-702): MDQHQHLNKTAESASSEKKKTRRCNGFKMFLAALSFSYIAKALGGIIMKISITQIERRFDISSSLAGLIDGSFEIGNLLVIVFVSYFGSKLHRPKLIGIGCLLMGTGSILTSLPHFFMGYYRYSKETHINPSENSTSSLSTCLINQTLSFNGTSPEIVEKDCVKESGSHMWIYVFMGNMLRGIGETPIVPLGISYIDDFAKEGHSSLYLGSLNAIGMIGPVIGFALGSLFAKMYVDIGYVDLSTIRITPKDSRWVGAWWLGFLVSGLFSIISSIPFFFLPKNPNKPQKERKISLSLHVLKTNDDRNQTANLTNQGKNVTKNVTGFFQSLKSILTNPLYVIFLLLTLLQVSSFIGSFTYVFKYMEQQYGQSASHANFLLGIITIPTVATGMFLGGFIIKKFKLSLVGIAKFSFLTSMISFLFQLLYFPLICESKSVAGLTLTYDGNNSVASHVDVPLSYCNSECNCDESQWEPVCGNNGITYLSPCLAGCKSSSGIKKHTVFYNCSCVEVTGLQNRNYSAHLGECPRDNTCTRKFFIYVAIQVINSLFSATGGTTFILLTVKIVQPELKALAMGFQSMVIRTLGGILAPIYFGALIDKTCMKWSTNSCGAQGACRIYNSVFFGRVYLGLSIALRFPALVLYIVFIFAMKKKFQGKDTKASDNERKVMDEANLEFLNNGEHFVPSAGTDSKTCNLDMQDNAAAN
Outline: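 Transporter-mediated transport measured across a test-compound concentration range. Where inhibition stayed below 50% at the top concentration, IC50 was reported as greater than the highest tested concentration.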

[3] = Clinical study: safety and tolerability; type: in vivo, human
Outline: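 Healthy men given finerenone 40 mg once daily for 10 days, with rosuvastatin. Supine BP, HR and 12-lead ECG recorded after 15 min rest, pre-dose and up to 24 h post-dose. Haematology and chemistry including serum electrolytes taken pre-dose and at 24 and 48 h, except after separated dosing. Adverse events elicited with non-leading questions through follow-up.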

OATP1B1 = molecular target: T2, OATP1B1 (Homo sapiens, UniProt Q9Y6L6); assay: Uptake assay for OATP1B1 inhibition in HEK-OATP1B1 cells; type: in vitro ADME
T2 sequence (Q9Y6L6 1-691): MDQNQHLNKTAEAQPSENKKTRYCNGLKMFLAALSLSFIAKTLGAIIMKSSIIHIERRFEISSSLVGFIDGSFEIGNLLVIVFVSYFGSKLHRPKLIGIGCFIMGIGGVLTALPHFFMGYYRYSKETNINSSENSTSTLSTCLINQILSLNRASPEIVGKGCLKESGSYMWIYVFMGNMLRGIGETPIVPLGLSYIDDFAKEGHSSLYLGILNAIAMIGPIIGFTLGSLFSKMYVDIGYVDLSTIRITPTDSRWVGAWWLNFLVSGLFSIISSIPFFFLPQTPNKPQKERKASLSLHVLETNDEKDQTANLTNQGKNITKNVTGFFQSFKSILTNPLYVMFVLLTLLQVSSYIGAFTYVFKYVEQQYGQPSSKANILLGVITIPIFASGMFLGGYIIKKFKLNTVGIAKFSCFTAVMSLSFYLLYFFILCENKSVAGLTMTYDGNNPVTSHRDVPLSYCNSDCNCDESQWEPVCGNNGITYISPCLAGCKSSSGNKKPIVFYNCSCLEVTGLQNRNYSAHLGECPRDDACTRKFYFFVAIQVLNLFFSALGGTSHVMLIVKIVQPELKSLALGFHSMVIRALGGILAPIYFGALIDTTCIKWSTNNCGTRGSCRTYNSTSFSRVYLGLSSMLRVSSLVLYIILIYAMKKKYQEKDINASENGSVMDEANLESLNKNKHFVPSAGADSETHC
Outline: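 OATP1B1 uptake measured across a test-compound concentration range. IC50 reported as greater than the top concentration if inhibition stayed below 50%, and that concentration was then used in the calculation. AUC ratio estimated by the basic static model, assuming substrate clearance runs solely via the transporter.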

[4] = cited from earlier work; remark: listed apart in the source

For CCOc1ncc(C)c2c1[C@H](c1ccc(C#N)cc1OC)C(C(N)=O)=C(C)N2 [Finerenone, finerenone], the absolute bioavailability [1] is given as 43.5%, the “administered dose excreted in feces” value [1] is given as “approximately 20%” and the “administered dose excreted in urine” value [1] is given as “About 80%”. For the same compound, the “dose excreted unchanged in feces” value [1] was under 0.2%, the “dose excreted unchanged in urine” value [1] was under 1% and the “share of metabolic clearance by CYP3A4” value ([1]; remainder attributable to CYP2C8) was “about 90%”. For the same compound, the “effect on repaglinide (CYP2C8 and OATP substrate)” value [2] was “no effect”, the IC50 (OATP1B3) was over 10 µM and the “changes in potassium levels” value ([3]; finerenone 40 mg) was “no relevant changes in potassium levels”. The “serious or severe adverse events” value ([3]; finerenone 40 mg alone or with rosuvastatin) was “no serious or severe AEs”, the tolerability ([3]; repeated doses of finerenone 40 mg once daily, healthy male volunteers) was “well tolerated” and the IC50 (OATP1B1) was 3.2 µM. The “predicted AUC ratio (AUCR), inhibition of OATP1B1” value (OATP1B1; basic model R = 1 + [I]inlet,max,u (or Cmax,u)/IC50) was 1.182.
For CC(C)c1nc(N(C)S(C)(=O)=O)nc(-c2ccc(F)cc2)c1/C=C/[C@@H](O)C[C@@H](O)CC(=O)O [Rosuvastatin, rosuvastatin], the “Tmax (expected)” value [4] is listed as “approximately 5 h”.
In the case of CC1=NN(c2ccc(C)c(C)c2)C(=O)/C1=N\Nc1cccc(-c2cccc(C(=O)O)c2)c1O [eltrombopag], the “rosuvastatin AUC ratio” value [4] is listed as 1.55 and the “rosuvastatin Cmax ratio” value [4] is listed as 2.03.
For Cc1ccc(C)c(OCCCC(C)(C)C(=O)O)c1 [gemfibrozil], the “increase of rosuvastatin AUC” value [4] is given as 1.88 fold and the “increase of rosuvastatin Cmax” value [4] is given as 2.21 fold.
In the case of CO[C@H]1/C=C/O[C@@]2(C)Oc3c(C)c(O)c4c(O)c(c(/C=N/N5CCN(C)CC5)c(O)c4c3C2=O)NC(=O)/C(C)=C\C=C\[C@H](C)[C@H](O)[C@@H](C)[C@@H](O)[C@@H](C)[C@H](OC(C)=O)[C@@H]1C [rifampicin], the “CP-I AUC ratio” value [4] is given as 4.0, the “CP-III AUC ratio” value [4] is given as 3.3 and the “rosuvastatin AUC ratio” value [4] is given as 5.0.
